Screening results (PubChem BioAssay)
APP 5'UTR act = activates APP 5'UTR luciferase reporter. AID 1276. 190,000 compounds, 1% hits. activation, % at 2 µM. SH-SY5Y APP 5'UTR luciferase reporter, luminescence; zero percent = DMSO vehicle wells;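 active = activation above a set limit, based on mean plus 3 SD of controls, cut at about 140% in these data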
NF-kB expr up = compounds increasing NF-kB expression in human neuronal cells. NF-kB reporter expression; active compounds read high. fold change at 12.5 µM. 190,000 compounds, 1.6% hits. AID 1239; in the data active = fold change above about 3.3
STAT1 act = increases IFN-gamma driven STAT1 reporter signal; activation (% of control), % at 5.5 µM; 200,000 compounds, 2.6% hits; AID 932; NIH 3T3 STAT1-luciferase reporter, luminescence; 100% = IFN-gamma alone, no compound;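 active = activation above the screen-wide mean activation plus 3 SD, cut at about 130% in these data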;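 note: raw ratio to IFN-gamma control signal so 100% means no change and 0% no light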
FLuc inhib CS = inhibits firefly luciferase, flagging false hits in luciferase inhibition screens. P08659. ATPLite firefly luciferase biochemical luminescence, 10 min. inhibition, % at 10 µM. 200,000 compounds, 1.5% hits;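 active = inhibition above about 50% when tested at 10 µM, limit read from the data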
Target sequence (P08659 whole entry, looked up): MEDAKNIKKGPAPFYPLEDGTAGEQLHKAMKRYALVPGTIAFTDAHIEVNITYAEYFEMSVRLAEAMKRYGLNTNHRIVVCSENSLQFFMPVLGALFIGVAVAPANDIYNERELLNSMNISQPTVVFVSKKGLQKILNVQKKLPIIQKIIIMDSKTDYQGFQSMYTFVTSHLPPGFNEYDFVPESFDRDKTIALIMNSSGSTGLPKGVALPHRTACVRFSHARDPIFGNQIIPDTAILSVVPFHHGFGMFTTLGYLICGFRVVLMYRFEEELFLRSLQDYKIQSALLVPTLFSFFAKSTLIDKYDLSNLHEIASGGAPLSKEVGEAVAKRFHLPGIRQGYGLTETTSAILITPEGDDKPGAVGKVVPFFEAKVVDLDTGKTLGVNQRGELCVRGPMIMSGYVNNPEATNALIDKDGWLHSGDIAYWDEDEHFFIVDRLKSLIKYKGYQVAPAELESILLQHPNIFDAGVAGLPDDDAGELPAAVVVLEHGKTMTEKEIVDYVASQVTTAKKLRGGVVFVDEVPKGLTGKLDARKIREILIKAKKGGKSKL
FLuc act counter = firefly luciferase counter-screen for stimulation assays | 200,000 tested, under 10 active | activation factor at 10 µM | AID 1027 | P08659 | ATPlite luciferase biochemical, luminescence, 10 min; 0 = ATP-free wells, 1 = DMSO control;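 active = luciferase activation factor, scaled between plate controls, of at least 2 with compound at 10 µM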
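assay system = Luciferase/luciferin detection reagent, cell-free biochemical luciferase assay | also added = ATP substrate | times = 10 min post-reagent at room temperature | measured by = luminescence from luciferase reaction | measure = luciferase activation, seen as luminescence increase over controls | benchmarks = low control with PBS replacing ATP, high control enzyme plus ATP without compound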
The depositor's hits bear a star; . = not tested or not shown. Rows were chosen to be rich in hits. Some 4.3% of all compounds tested hit in one or more screens of this group.

SMILES | APP 5'UTR act | NF-kB expr up | STAT1 act | FLuc inhib CS | FLuc act counter
Cc1c(NC(=O)c2cccnc2C(=O)O)cccc1C(=O)O | 4 | 1.1 | 106 | -6 | 1.1
COC(=O)/C=C1\NC(=O)C(C)S1 (stereo not drawn) | 5 | 0.95 | 98 | 2 | 1
CC(Oc1ccccc1F)C(=O)NNC(=O)c1cc2ccccc2o1 (stereo not drawn) | -16 | . | 106 | 8 | 0.9
N#Cc1c(NC(=O)/C=C/c2ccco2)sc2c1CCCC2 | -93 | 0.89 | 174* | 5 | 0.9
Cc1ccnc(NC(=O)c2ccc3c(c2)C(=O)N(CC2CCCO2)C3=O)c1 (stereo not drawn) | -6 | 1.2 | 115 | 56* | 0.4
Cc1[nH]nc2c1C(c1cccs1)C1=C(CC(C)(C)CC1=O)N2 (stereo not drawn) | 9 | 0.77 | 89 | -10 | 1.1
Cc1ccc(Nc2nc(C)cs2)cc1 | 199* | 0.94 | 130* | 54* | 0.5
COc1ccc(-c2nnc(N(C)C(=O)C3CCOC3)s2)cc1 (stereo not drawn) | 157* | 2.4 | 108 | . | .
Cc1cccc(C(=O)Oc2ccc(/C=N/O)cc2)c1 | 149* | 3.1 | 135* | 10 | 0.9
COc1cc(/C=N/Nc2ccccn2)ccc1OCC(C)C | 91 | 1.5 | 148* | 19 | 0.8
Cc1cccc(C)c1OCCNC(=O)CCC(=O)c1ccccc1 | 4 | 1 | 101 | -6 | 1.1
O=C(Cc1ccccc1F)Nc1nc2ccccc2[nH]1 | -4 | 1.3 | 114 | -2 | 1
c1ccc(-c2c3ccccc3nc3[nH]c4ccccc4c23)cc1 | 1 | 0.94 | 95 | -5 | 1.1
CC(C)[C@H](NC(=O)c1ccccc1)C(=O)OCC(=O)N1CCCc2ccccc21 | -27 | 0.89 | 101 | -4 | 1
CCN(CC)S(=O)(=O)c1ccc(NN=C2CCN(C)CC2)c([N+](=O)[O-])c1 | 0 | 1.1 | 89 | -9 | 1.1
O=C(O)c1ccc(-c2ccccc2)[nH]1 | 7 | 1.3 | 106 | -6 | 1.1
CCC(=O)Nc1cccc(NC(=S)NC(=O)c2ccccc2Cl)c1 | -5 | 1.8 | 111 | -4 | 1
Cc1cc(/C=C(\C#N)C(=O)Nc2ccccc2)c(C)n1-c1cccnc1 | 83 | 1.5 | 133* | 51* | 0.5
Cc1cccc(NC(=O)Cn2cnc3c(oc4ccccc43)c2=O)c1C | 4 | 1.3 | 106 | -1 | 1
O=C(COC(=O)c1ccc(Cl)nc1)NCCC1=CCCCC1 | 2 | 0.91 | 106 | 2 | 1
CCn1c(CSCc2ccc(Cl)cc2)nnc1SCC(=O)Nc1cccc(C(=O)O)c1 | -2 | 1.3 | 95 | -8 | 1.1
COCCn1c(SCC(=O)Nc2sccc2C(N)=O)nnc1-c1ccncc1 | -4 | 1.9 | 99 | -7 | 1.1
c1cc(-c2noc(-c3ccc4c(c3)OCO4)n2)ccn1 | 25 | . | 117 | . | .
CC(C)(C)c1ccc(-c2ncccc2O)cc1 | 24 | 1.8 | 100 | 47 | 0.5
COCCn1c(C)cc(C(=O)CSc2nc3ccccc3c(=O)[nH]2)c1C | 23 | 1.7 | 142* | 31 | 0.7
SMILES | APP 5'UTR act | NF-kB expr up | STAT1 act | FLuc inhib CS | FLuc act counter
FC(F)(F)c1cnc(-c2cnc(-c3ccncc3)nc2)c(Cl)c1 | 58 | 0.7 | 140* | 13 | 0.9
Fc1cc(F)c2nc(Nc3nc4cc5c(cc4s3)OCO5)sc2c1 | 16 | 2.2 | 113 | -2 | 1
O=[N+]([O-])c1cc(S(=O)(=O)N2CCCCC2)ccc1NCCCN1CCOCC1 | 15 | 1.2 | 91 | -6 | 1.1
O=C(Nc1ccccc1)C1=C[C@@H](c2ccc(Br)cc2)C[C@@H](OCCCCO)O1 | 21 | 1.5 | 129* | 0 | 1
Cc1nc(Nc2ccc(C(=O)O)cc2)sc1-c1ccccc1 | 160* | . | 131* | 45 | 0.6
COc1ccc(C(CC(=O)O)NC(=O)COc2ccc(C)cc2)cc1OC (stereo not drawn) | 8 | 1.5 | 85 | -7 | 1.1
CC(=O)c1sc(NC(=O)COc2ccc(C)c(C)c2)nc1C | -8 | 0.99 | 100 | -5 | 1.1
C/C(=N\Nc1cccc2cccnc12)c1ccccc1O | 202* | 6.9* | 118 | 68* | 0.3
CCN(Cc1cnn(C)c1)Cc1nc(C(c2ccccc2)c2ccccc2)no1 | -4 | 1.1 | 107 | -6 | 1.1
CCOC(=O)c1sc2nc(CC(=O)OC)nc(NCc3ccco3)c2c1C | -5 | 0.88 | 98 | -5 | 1
Cc1ccc(NC(=O)c2ccc(C(C)(C)C)cc2)cc1[N+](=O)[O-] | 81 | 2.1 | 128 | -3 | 1
Cc1cccc(NC(=O)CC2SC(=O)N(c3ccccc3)C2=O)c1 (stereo not drawn) | -26 | 1 | 103 | -3 | 1
CC(=O)c1ccc(N/C=C\C(=O)c2ccc(C)cc2)cc1 | 127 | 1 | 148* | 17 | 0.8
N#C/C(C(=O)Oc1ccccc1)=C1\C=CC=CN1 | 57 | 1.9 | 142* | 25 | 0.7
COc1ccc(-c2cc(C(=O)NC(Cc3cc4ccccc4[nH]3)C(=O)O)c(C)o2)cc1OC (stereo not drawn) | -8 | 1.4 | 108 | -1 | 1
C/C(N)=C(/C#N)C(=O)CSc1nc2ccc(C)cc2[nH]1 | 141* | 4.3* | 150* | 26 | 0.7
Cc1cc(NC(=O)c2c(Br)c(C)nn2C)no1 | 15 | 1 | 93 | -3 | 1
Cc1ccccc1NC(=O)c1sc(NC(=O)COc2ccccc2)c(C#N)c1C | 3 | 0.75 | 103 | -9 | 1.1
COc1ccc(NC(=O)c2ccccc2NC(=O)CSc2ccc(Cl)cc2)cc1 | 0 | 0.84 | 100 | 1 | 1
N#Cc1cc(C#N)c(N2CCN(c3ccccn3)CC2)nc1N | 68 | 0.97 | 136* | 1 | 1
Cc1cc(S(=O)(=O)N2CCOCC2)ccc1F | 14 | 4.4* | 95 | -2 | 1
O=S(=O)(c1ccc(Cl)cc1)N1CCN(C(=S)Nc2ccc(F)c(Cl)c2)CC1 | 17 | 0.84 | 100 | 1 | 1
c1ccc(OCCOc2ncnc3ccccc23)cc1 | 29 | 2.5 | 133* | -7 | 1.1
C/C(=N\Nc1nc2ccccc2s1)c1ccc2c(c1)OCO2 | 47 | 3.4* | 121 | 2 | 1
Cc1nnc(NC(=O)C2COc3ccccc3O2)s1 (stereo not drawn) | 19 | 1.6 | 129* | -5 | 1.1
CC(C)Oc1cccc(-c2cc(C(=O)N3CCN(S(C)(=O)=O)CC3)c3ccccc3n2)c1 | -1 | 0.46 | 123 | 52* | 0.5
